Screens deposited in PubChem by Broad Institute.
CaV13 ICDI inh: Disruptors of the CACNA1D IQ motif to Ca2+-dependent inactivation inhibitor domain association, primary screening, Förster resonance energy transfer in intact living …. HEK cells, CFP/YFP FRET ICDI-IQ, plate reader, 10 min; percent FRET-ratio fall versus neutral wells. inhibition, % at 12.3 µM. actives 0.098% (n = 340,000);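 active means mean replicate inhibition of at least 30% and at least 1% of replicates passing that level; inconclusive means only one of the two criteria is met; inactive means neither criterion is met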;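 further: 0% = median of the neutral control wells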
Cneo AK release: Cryptococcus neoformans lysis via adenylate kinase release. C. neoformans lysis, adenylate kinase release luminescence, 4 h; normalised: neutral wells 0, clomiphene wells 100. lysis activity, % at 15 µM. actives 0.2% (n = 360,000). AID 651654;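 active means mean lysis activity across replicates of at least 80%, whatever share of replicates individually reach that level; inactive means mean lysis activity below 80%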
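Assay system: C. neoformans cells. Amount: yeast cell density of 5 × 10^6 cells/mL. Technique: AK luminescence. Buffer or medium: YPD. Times: static 4 h at 37 °C with compound, 1 h detection. Dosing: single-point compound dose. Read-out: lysis from increased AK signal.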
CFTR F508del cor: correctors of CFTR F508del function in bronchial epithelial cells. actives 0.36% (n = 350,000). CFBE cells, YFP halide quenching; stimulated with forskolin plus potentiator P3; % fluorescence drop versus neutral controls. activity (quench increase), % at 7.58 µM;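 active means mean added fluorescence quench of at least 8% versus neutral control, with both replicates also reaching 8%; inconclusive means only one of the mean or replicate conditions met; inactive means mean below 8% and not both replicates reaching 8%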;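 further: cells transiently co-express mutant CFTR-F508del with the halide-sensitive YFP; corrector assay measuring rescue of mutant channel to the surface after 24 h compound exposure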
rRNA inh HTS: inhibitors of bacterial rRNA selective over humanized ribosomes; E. coli WT GFP vs humanized-ribosome RFP mutants, fluorescence, 24 h; hits give low values; DMSO median 0, no signal -100; GFP signal change (wild-type ribosome), % (test concentration not listed); actives 1.6% (n = 350,000); AID 720706;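 active means significant combined selectivity score with lowered wild-type GFP, culture density cut under 30%, mutant RFP and density less affected; inactive means any of these conditions unmet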
AID977621: wild-type E. coli growth inhibition versus H69 humanized strain – H69 mutant RFP, wild-type GFP, cherry-pick, dose response; shares compounds with rRNA inh HTS; fluorescence, 24 h; activity change, negative = inhibition at 50 µM; 1,900 tested, under 10 active;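 active means Wild-type ribosome reporter drop at least double the humanized mutant ribosome reporter drop, growth loss under a set limit; inconclusive means no clear call, values can overlap the other calls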;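 further: wild-type GFP and H69 mutant RFP strains grown together 50/50 in each well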
AID977628: growth of wild-type and h24-humanized E. coli strains – h24 mutant RFP vs wild-type GFP, cherry-pick, dose response; shares compounds with rRNA inh HTS; E. coli WT GFP strain growth, fluorescence, 24 h; activity change, negative = inhibition at 50 µM; 1,900 tested, under 10 active;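 active means compound lowering the normal-ribosome reporter at least twice as much as the humanized-ribosome reporter, growth loss under a set limit; inconclusive means no clear call, values can overlap the other calls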;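 further: wild-type GFP and h24 humanized RFP strains co-cultured 1 to 1 per well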
* marks the source's active call; other numbers are inactive results. A selection: hits, their analogues and other compounds. The true share with any hit is near 1.7%.

Cc1c(C(=O)Nc2ccccc2)c2cc(O)ccc2n1Cc1ccccc1 was read as CaV13 ICDI inh -19, Cneo AK release -2, CFTR F508del cor -2, rRNA inh HTS -20*, AID977621 -0.49 and AID977628 inconclusive.
Screening CC1=C2C[C@H]3[C@@H](CC=C4C[C@@H](O)CC[C@@]43C)[C@@H]2CC[C@]12O[C@@H]1C[C@H](C)CN[C@@H]1C2C (some centres undefined) returned Cneo AK release -8 and CFTR F508del cor -2.
For CCOC(=O)C1(CCOc2ccccc2)CCN(C2Cc3ccccc3C2)CC1 the results were CaV13 ICDI inh -5, CFTR F508del cor -3 and rRNA inh HTS -20.
Screening COC(=O)[C@H]1N[C@H]2c3ccc(C4=CCCC4)c(=O)n3C[C@H]2[C@@H]1CO returned Cneo AK release -3 and rRNA inh HTS 2.
CCOC(=O)[C@@H]1[C@@H]2NC(=O)N(C)[C@@]1(C)Oc1ccccc12 was read as Cneo AK release 6 and CFTR F508del cor 2.
For O=C(c1sc2ccccc2c1Cl)N1CCC2(CC1)OCCO2 the results were CaV13 ICDI inh -5, Cneo AK release -1, CFTR F508del cor -2, rRNA inh HTS -20*, AID977621 -0.9 and AID977628 -9.7.
`CC(C)CCn1c(N)c(C(=O)NCc2cccs2)c2nc3ccccc3nc21` gave CaV13 ICDI inh -4, Cneo AK release -2, CFTR F508del cor 1, rRNA inh HTS -22*, AID977621 -3.4 and AID977628 inconclusive.
Screening O=C(Cc1ccncc1)N1CCCCN2[C@H](CO)[C@H](c3ccc(C#Cc4ccccc4F)cc3)[C@H]2C1 returned Cneo AK release 7, CFTR F508del cor 1 and rRNA inh HTS -8.
`CSc1ccc(CN2CCN(Cc3ccccc3Cl)CC2)cc1` gave CaV13 ICDI inh -4, CFTR F508del cor 4, rRNA inh HTS -22* and AID977628 inconclusive.
`Oc1c(Br)cc(Br)cc1Br` gave Cneo AK release 3, CFTR F508del cor 3, rRNA inh HTS -21*, AID977621 4.6 and AID977628 -1.7.
Screening COCCNC(=O)c1c(N)n(CCC(C)C)c2nc3ccccc3nc12 returned CaV13 ICDI inh -3 and Cneo AK release 2.
Screening CCOC(=O)C12C(=O)OCC1C2c1ccccc1 (centres undefined) returned CaV13 ICDI inh -7, CFTR F508del cor -3, rRNA inh HTS -4.1*, AID977621 3 and AID977628 1.3.
O=C(c1ccc(F)cc1Cl)N1CCC2(CC1)OCCO2 was read as CaV13 ICDI inh 1, Cneo AK release -1, CFTR F508del cor -1 and rRNA inh HTS 6.
